pKi: −log10 of the molar value. Values after ≈ are worked out from the molar mass of the structure shown. Active and inactive are the calls of the source. The rule behind the calls is not given here.
Experiments:
Staphylococcus aureus [1] = assay: Antibacterial activity against Staphylococcus aureus ATCC 29213 assessed as inhibition of bacterial growth incubated for 18 hrs by spectrophotometric method; type: functional
Summary of the method: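 Racemic compounds tested against standardized S. aureus strain 29213 cultures following CLSI procedure; MIC recorded; n = 2 independent assays, each with duplicate technical replicates.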

[2] = (§1) Inhibition of recombinant Staphylococcus aureus DHFR expressed in Escherichia coli BL21 (DE3) using dihydrofolate as substrate and NADPH as cofactor incubated for 2.8 mins
Summary of the method: (§2)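 Recombinant S. aureus DHFR expressed in E. coli BL21 (DE3). Reaction reconstituted with NADPH and varied inhibitor concentrations (racemates, diluted from 10 mM DMSO stock), started by adding dihydrofolate. Run at 30 °C, rate followed 2.8 min over linear range. 50% activity point from 4-parameter fit of rate vs concentration. IC50 converted to Ki by Cheng-Prusoff using previously measured KM. n ≥ 3 independent assays, duplicate technical replicates.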

Staphylococcus aureus [3] = assay: as §1; summary of the method: as §2

With CCCC1c2cc(C)c(C)cc2C=NN1C(=O)/C=C/c1cc(Cc2cnc(N)nc2N)cc(OC)c1OC (racemic) the MIC (Staphylococcus aureus [1]) was 0.5 µg/mL (≈ 0.972 µM) and the pKi [2] was 8.92.
Work on CCCC1c2ccccc2C=NN1C(=O)/C=C/c1cc(Cc2cnc(N)nc2N)cc(OC)c1OC (configuration not stated) yielded an MIC (Staphylococcus aureus [1]) of 0.0625 µg/mL (≈ 0.128 µM) and a pKi [2] of 8.92.
With COc1ccc(CC2c3ccccc3C=NN2C(=O)/C=C/c2cc(Cc3cnc(N)nc3N)cc(OC)c2OC)cc1 (configuration not stated) the pKi [2] was 8.92.
With COc1cc(Cc2cnc(N)nc2N)cc(/C=C/C(=O)N2N=Cc3ccccc3C2c2ccccc2)c1OC (configuration not stated) the inhibition (Staphylococcus aureus [3]) was “Active”.
COc1cc2c(cc1OC)C(C1CC1)N(C(=O)/C=C/c1cc(Cc3cnc(N)nc3N)cc(OC)c1OC)N=C2 (racemic) showed an MIC (Staphylococcus aureus [1]) of 1 µg/mL (≈ 1.84 µM) and a pKi [2] of 9.15.
With COc1cc(Cc2cnc(N)nc2N)cc(/C=C/C(=O)N2N=Cc3ccccc3C2c2ccc(C)cc2)c1OC (configuration not stated) the MIC (Staphylococcus aureus [1]) was 0.046 µg/mL (≈ 0.086 µM) and the inhibition (Staphylococcus aureus [3]) was “inactive”.
In the case of COc1cc(Cc2cnc(N)nc2N)cc(/C=C/C(=O)N2N=Cc3ccccc3C2c2cc(C)cc(C)c2)c1OC (configuration not stated), the inhibition (Staphylococcus aureus [3]) was “inactive”.
COc1cc(Cc2cnc(N)nc2N)cc(/C=C/C(=O)N2N=Cc3ccccc3C2Cc2ccc(C)cc2)c1OC (configuration not stated) showed an MIC (Staphylococcus aureus [1]) of 0.25 µg/mL (≈ 0.456 µM) and a pKi [2] of 8.64.
In the case of COc1cc(Cc2cnc(N)nc2N)cc(/C=C/C(=O)N2N=Cc3ccccc3C2C=C(C)C)c1OC (configuration not stated), the inhibition (Staphylococcus aureus [3]) was “Active”.
For CCC(CC)C1c2ccccc2C=NN1C(=O)/C=C/c1cc(Cc2cnc(N)nc2N)cc(OC)c1OC (configuration not stated), the inhibition (Staphylococcus aureus [3]) was “inactive”.
For COc1cc(Cc2cnc(N)nc2N)cc(/C=C/C(=O)N2N=Cc3ccccc3C2C2CCCCC2)c1OC (configuration not stated), the inhibition (Staphylococcus aureus [3]) was “Active”.
For COc1cc(Cc2cnc(N)nc2N)cc(/C=C/C(=O)N2N=Cc3ccccc3C2C(C)C)c1OC (configuration not stated), the MIC (Staphylococcus aureus [1]) was 0.188 µg/mL (≈ 0.385 µM) and the inhibition (Staphylococcus aureus [3]) was “Active”.
For COc1cc(Cc2cnc(N)nc2N)cc(/C=C/C(=O)N2N=Cc3ccccc3C2CC(C)C)c1OC (configuration not stated), the inhibition (Staphylococcus aureus [3]) was “Active”.
CCCC1c2cc(OC)c(OC)cc2C=NN1C(=O)/C=C/c1cc(Cc2cnc(N)nc2N)cc(OC)c1OC (racemic) showed an MIC (Staphylococcus aureus [1]) of 1 µg/mL (≈ 1.83 µM) and a pKi [2] of 8.96.
In the case of COc1cc(Cc2cnc(N)nc2N)cc(/C=C/C(=O)N2N=Cc3ccccc3C2CCC(F)(F)F)c1OC (configuration not stated), the inhibition (Staphylococcus aureus [3]) was “Active”.
